# ChEMBL document CHEMBL3259728, “Design, synthesis and biological evaluation of some novel substituted quinazolines as antitumor agents” (2014)
# Key:
# Format in all cases: functional
# MDA-MB-435 = test: Cytotoxicity against human MDA-MB-435 cells after 48 hrs by SRB assay; conditions: MDA-MB-435, 48 h
# In short: (§1)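 NCI 60-cell-line panel of human tumour lines from nine cancer types. Continuous 48 h exposure at five 10-fold dilutions from 10^-4 to 10^-8 M, with 5-FU as positive control. SRB protein stain read spectrophotometrically at time zero, untreated control and each concentration. GI50, TGI and LC50 were derived from the [(Ti−Tz)/(C−Tz)]×100 growth relations, and out-of-range values are given as > or < the tested limits.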
# MDA-MB-231 = test: Cytotoxicity against human MDA-MB-231 cells after 48 hrs by SRB assay; conditions: MDA-MB-231, 48 h; in short: as §1
# NCI-H226 = test: Growth inhibition of human NCI-H226 cells assessed as cell growth at 10^-5 M after 48 hrs by SRB assay; conditions: NCI-H226, 48 h, read-out: Activity
# 786-0 = test: Growth inhibition of human 786-0 cells assessed as cell growth at 10^-6 M after 48 hrs by SRB assay; conditions: 786-0, 48 h, read-out: Activity
# In short: (§2)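 Five-dose NCI panel protocol. Each dose (10^-4 to 10^-8 M, 10-fold steps) was given as 48 h continuous exposure, and protein was measured by SRB staining. Percentage growth at each level is [(Ti−Tz)/(C−Tz)]×100, where Tz is time-zero absorbance and C is untreated control.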
# NCI-H322M = test: Cytotoxicity against human NCI-H322M cells after 48 hrs by SRB assay; in short: as §1
# RPMI-8226 [1] = test: Growth inhibition of human RPMI8226 cells assessed as cell growth at 10^-6 M after 48 hrs by SRB assay; conditions: RPMI-8226, 48 h, read-out: Activity
# [2] = Growth inhibition of human OVCAR5 cells assessed as cell growth at 10^-6 M after 48 hrs by SRB assay; conditions: OVCAR-5, 48 h, read-out: Activity
# [3] = Growth inhibition of human HCT15 cells assessed as cell growth at 10^-5 M after 48 hrs by SRB assay; conditions: HCT-15, 48 h, read-out: Activity
# [4] = Growth inhibition of human OVCAR4 cells assessed as cell growth at 10^-5 M after 48 hrs by SRB assay; conditions: OVCAR-4, 48 h, read-out: Activity
# HCC 2998 = test: Cytotoxicity against human HCC2998 cells after 48 hrs by SRB assay; conditions: HCC 2998, 48 h; in short: as §1
# [5] = Growth inhibition of human OVCAR8 cells assessed as cell growth at 10^-7 M after 48 hrs by SRB assay; conditions: OVCAR-8, 48 h, read-out: Activity
# U-251 = test: Growth inhibition of human U251 cells assessed as cell growth at 10^-5 M after 48 hrs by SRB assay; conditions: U-251, 48 h, read-out: Activity
# NCI-H23 = test: Growth inhibition of human NCI-H23 cells assessed as cell growth at 10^-8 M after 48 hrs by SRB assay; conditions: NCI-H23, 48 h, read-out: Activity
# A498 [6] = test: Cytotoxicity against human A498 cells after 48 hrs by SRB assay; conditions: A498, 48 h; in short: as §1
# [7] = Growth inhibition of human NCI-ADR-RES cells assessed as cell growth at 10^-4 M after 48 hrs by SRB assay; conditions: read-out: Activity
# SK-MEL-28 = test: Growth inhibition of human SK-MEL-28 cells assessed as cell growth at 10^-8 M after 48 hrs by SRB assay; conditions: SK-MEL-28, 48 h, read-out: Activity
# [8] = Growth inhibition of human LOXIMVI cells assessed as cell growth at 10^-5 M after 48 hrs by SRB assay; conditions: LOX IMVI, read-out: Activity
# RPMI-8226 [9] = test: Growth inhibition of human RPMI8226 cells assessed as cell growth at 10^-8 M after 48 hrs by SRB assay; conditions: RPMI-8226, 48 h, read-out: Activity
# [10] = Growth inhibition of human UO31 cells assessed as cell growth at 10^-8 M after 48 hrs by SRB assay; conditions: UO-31, 48 h, read-out: Activity
# [11] = Growth inhibition of human HCC2998 cells assessed as cell growth at 10^-4 M after 48 hrs by SRB assay; conditions: HCC 2998, 48 h, read-out: Activity
# [12] = Growth inhibition of human UO31 cells assessed as cell growth at 10^-7 M after 48 hrs by SRB assay; conditions: UO-31, 48 h, read-out: Activity
# [13] = Cytotoxicity against human OVCAR8 cells after 48 hrs by SRB assay; conditions: OVCAR-8, 48 h; in short: as §1
# [14] = Growth inhibition of human UACC257 cells assessed as cell growth at 10^-7 M after 48 hrs by SRB assay; conditions: UACC-257, 48 h, read-out: Activity
# COLO 205 = test: Growth inhibition of human COLO205 cells assessed as cell growth at 10^-4 M after 48 hrs by SRB assay; conditions: COLO 205, 48 h, read-out: Activity; in short: as §2
# MDA-MB-468 = test: Growth inhibition of human MDA-MB-468 cells assessed as cell growth at 10^-6 M after 48 hrs by SRB assay; conditions: MDA-MB-468, 48 h, read-out: Activity
# [15] = Growth inhibition of human EKVX cells assessed as cell growth at 10^-8 M after 48 hrs by SRB assay; conditions: read-out: Activity
# CAKI-1 = test: Growth inhibition of human CAKI-1 cells assessed as cell growth at 10^-5 M after 48 hrs by SRB assay; conditions: CAKI-1, 48 h, read-out: Activity; in short: as §2
# A498 [16] = test: Growth inhibition of human A498 cells assessed as cell growth at 10^-5 M after 48 hrs by SRB assay; conditions: A498, 48 h, read-out: Activity; in short: as §2
# [17] = read-out: LC50 (the source's name)
# [18] = read-out: pLC50 (the source's name) (converted)
smiles,measurement,setting,value
Cc1ccc(-c2nc3ccc(Cl)cc3c(=O)n2/N=C/c2ccccc2)cc1,GI50,MDA-MB-435; read-out: GI50,> 100 µM
same,CC50,MDA-MB-435; [17],> 100 µM
same,TGI,MDA-MB-435; read-out: TGI,> 100 µM
same,GI50,MDA-MB-435; read-out: pGI50 (converted),> 100 µM
same,CC50,MDA-MB-435; [18],> 100 µM
same,TGI,MDA-MB-435; read-out: pTGI,> 100 µM
same,GI50,MDA-MB-231; read-out: GI50,4.21 µM
same,LC50,MDA-MB-231; read-out: LC50,> 100 µM
same,TGI,MDA-MB-231; read-out: TGI,> 100 µM
same,GI50,MDA-MB-231; read-out: pGI50 (converted),4.17 µM
same,LC50,MDA-MB-231; read-out: pLC50 (converted),> 100 µM
same,TGI,MDA-MB-231; read-out: pTGI,> 100 µM
same,growth at 10 µM,NCI-H226,38%
same,growth at 1 µM,786-0,90%
same,GI50,NCI-H322M; read-out: GI50,17.4 µM
same,LC50,NCI-H322M; read-out: LC50,> 100 µM
same,TGI,NCI-H322M; read-out: TGI,> 100 µM
same,GI50,NCI-H322M; read-out: pGI50 (converted),17.4 µM
same,LC50,NCI-H322M; read-out: pLC50 (converted),> 100 µM
same,TGI,NCI-H322M; read-out: pTGI,> 100 µM
same,growth at 1 µM,RPMI-8226 [1],90%
same,growth at 1 µM,[2],90%
same,growth at 10 µM,[3],79%
same,growth at 10 µM,[4],23%
same,GI50,HCC 2998; read-out: GI50,> 100 µM
same,CC50,HCC 2998; [17],> 100 µM
same,TGI,HCC 2998; read-out: TGI,> 100 µM
same,GI50,HCC 2998; read-out: pGI50 (converted),> 100 µM
same,CC50,HCC 2998; [18],> 100 µM
same,TGI,HCC 2998; read-out: pTGI,> 100 µM
same,growth at 0.1 µM,[5],100%
same,growth at 10 µM,U-251,32%
same,growth at 0.01 µM,NCI-H23,98%
same,GI50,A498 [6]; read-out: GI50,5.91 µM
same,CC50,A498 [6]; [17],> 100 µM
same,TGI,A498 [6]; read-out: TGI,> 100 µM
same,GI50,A498 [6]; read-out: pGI50 (converted),5.89 µM
same,CC50,A498 [6]; [18],> 100 µM
same,TGI,A498 [6]; read-out: pTGI,> 100 µM
same,growth at 100 µM,[7],36%
same,growth at 0.01 µM,SK-MEL-28,102%
same,growth at 10 µM,[8],63%
same,growth at 0.01 µM,RPMI-8226 [9],95%
same,growth at 0.01 µM,[10],77%
same,growth at 100 µM,[11],88%
same,growth at 0.1 µM,[12],60%
same,GI50,[13]; read-out: GI50,4.58 µM
same,CC50,[13]; [17],> 100 µM
same,TGI,[13]; read-out: TGI,> 100 µM
same,GI50,[13]; read-out: pGI50 (converted),4.57 µM
same,CC50,[13]; [18],> 100 µM
same,TGI,[13]; read-out: pTGI,> 100 µM
same,growth at 0.1 µM,[14],99%
same,growth at 100 µM,COLO 205,38%
same,growth at 1 µM,MDA-MB-468,92%
same,growth at 0.01 µM,[15],92%
same,growth at 10 µM,CAKI-1,38%
same,growth at 10 µM,A498 [16],40%
